Measurements from PubChem BioAssay AID822 (SRMLSC, 2007).
The source made the active and inactive calls.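 How the source made its calls: active means half-maximal effective dose for blocking growth of human endothelial cells at most 100 µM; inactive means the rest.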

Test: HUVEC proliferation inhibition, dose response, cell-based, ATP luminescence (AID 822);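 further: cells exposed to compound for 72 h before the ATP read; 100% = median luminescence of untreated cell-only control wells on each plate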
Settings: HUVEC proliferation, viability ATP luminescence; at 20 µM (top of the series)
Summary of the method: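 Material – HUVEC · Amount – 1250 HUVEC cells seeded per well · Medium – EBM plus 2% FBS · Dosing – dose series 0.039 to 20 µM, DMSO 0.2% · Times – 72 h exposure, 37 °C · Detection – ATP luminescence · Read-out basis – % viability and fitted EC50 · Format – collagen-coated plates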

Structure (SMILES): O=C(CCSc1ccc(Cl)cc1)N1CCN(c2ncccn2)CC1
- viability: 94.5% (inactive)

Structure (SMILES): Clc1ccc(-c2nc(NCCN3CCOCC3)c3ccccc3n2)cc1
- viability: 86% (inactive)

Structure (SMILES): COc1cccc2c(C)nc(Nc3nc(CSc4nnc(C)s4)cc(=O)[nH]3)nc12
- viability: 101% (inactive)

Structure (SMILES): Cc1ccc(-n2c(SCC(=O)Nc3nccs3)nc3c(c2=O)SCC3)cc1
- viability: 100% (inactive)

Structure (SMILES): O=C(Nc1ccc(-c2nc3c(ccc4ccccc43)o2)cc1)c1ccco1
- viability: 90% (inactive)

Structure (SMILES): COc1ccc(OC)c2sc(N3CCCCC3)nc12
- viability: 88.4% (inactive)

Structure (SMILES): CC1CC(C)CN(S(=O)(=O)c2ccc(C(=O)NCCCn3ccnc3)cc2)C1 (centres undefined)
- viability: 88.4% (inactive)

Structure (SMILES): COc1ccc(Cl)cc1C(=O)n1nc(C)cc1C
- viability: 96.7% (inactive)

Structure (SMILES): CCC(C)(C)n1nnnc1C(c1cc2cc(C)cc(C)c2[nH]c1=O)N1CCN(Cc2ccc3c(c2)OCO3)CC1 (centres undefined)
- viability: 80.5% (inactive)

Structure (SMILES): COCCn1c(C)cc(C(=O)CSc2nc3ccccc3o2)c1C
- viability: 96.1% (inactive)

Structure (SMILES): CC(C(=O)N1CCOCC1)N1C(=O)c2ccccc2C1=O (centres undefined)
- viability: 105% (inactive)

Structure (SMILES): Cc1ccc(-n2c(Cc3cccs3)nnc2SCC(=O)Nc2ccc(F)c(F)c2)cc1
- viability: 82.4% (inactive)

Structure (SMILES): COc1ccc2[nH]cc(C(=O)CN3CCN(C4CCCCC4)CC3)c2c1
- viability: 85.4% (inactive)

Structure (SMILES): Cc1cc(NC(=O)c2cccc(S(=O)(=O)N3CC(c4ccccc4)CC3=O)c2)no1 (centres undefined)
- viability: 91.3% (inactive)

Structure (SMILES): COc1ccccc1NC(=O)C1C2C=CC(O2)C1C(=O)O (centres undefined)
- viability: 94.6% (inactive)

Structure (SMILES): Cc1sc2nc(SCC(=O)NCc3ccco3)n(CCc3ccccc3)c(=O)c2c1C
- viability: 91.5% (inactive)

Structure (SMILES): O=C(CN1CCN(S(=O)(=O)c2ccc(F)cc2)CC1)Nc1ccc2c(c1)OCO2
- viability: 116% (inactive)

Structure (SMILES): CC1=C(C)CS(=O)N(S(=O)(=O)c2ccccc2)C1 (centres undefined)
- viability: 80.3% (inactive)

Structure (SMILES): Cc1cc(C)n(-c2nc(Nc3ccccc3C)nc(-n3nc(C)cc3C)n2)n1
- viability: 118% (inactive)

Structure (SMILES): Cc1ccc(-c2nnc(N3CCN(C(=O)CSc4ncn[nH]4)CC3)c3ccccc23)cc1
- viability: 85.9% (inactive)

Structure (SMILES): CCOc1cc(N2CCOCC2)c(OCC)cc1NC(=O)COc1ncnc2ccc(Br)cc12
- viability: 91.2% (inactive)

Structure (SMILES): CN(CCO)c1cc(Sc2nc3ccccc3s2)c2nonc2c1[N+](=O)[O-]
- viability: 85.4% (inactive)

Structure (SMILES): COc1ccc(CCC(=O)N2CCN(C3CCCCC3)CC2)cc1
- viability: 99.8% (inactive)

Structure (SMILES): Cc1ccc(C(C#N)c2ccc(C(=O)c3ccc(F)cc3)cc2)cc1 (centres undefined)
- viability: 84% (inactive)

Structure (SMILES): O=C1CSC(c2ccccn2)N1Cc1cn2ccccc2n1 (centres undefined)
- viability: 120% (inactive)

Structure (SMILES): CN(C)C(=O)CSc1cccc2cccnc12
- viability: 84.4% (inactive)

Structure (SMILES): CCn1c(SCC(=O)Nc2cc(C)on2)nc2sc3c(c2c1=O)CCCC3
- viability: 86.3% (inactive)

Structure (SMILES): CC1(C)CSC(=S)N1S(=O)(=O)c1ccccc1
- viability: 99.8% (inactive)

Structure (SMILES): CSc1nncc(=O)[nH]1
- viability: 96.7% (inactive)

Structure (SMILES): CC1CCCN(c2oc(-c3cccc4ccccc34)nc2C#N)C1 (centres undefined)
- viability: 92.1% (inactive)

Structure (SMILES): COc1ccc(N2C(=O)CC(Sc3nnc(-c4ccccc4)o3)C2=O)cc1 (centres undefined)
- viability: 95% (inactive)

Structure (SMILES): COc1ccc(-c2nnc(SCCc3ccccc3)n2N)cc1
- viability: 108% (inactive)

Structure (SMILES): COc1ccc(CCn2c(=S)[nH]c3cc(C(=O)NCc4ccco4)ccc3c2=O)cc1OC
- viability: 102% (inactive)

Structure (SMILES): Cn1c(NC(=O)c2cccc(Cn3cc(Cl)cn3)c2)nc2ccccc21
- viability: 83.1% (inactive)

Structure (SMILES): Cn1c(=O)c2c(ncn2CC(=O)Nc2nc(-c3ccccc3Cl)cs2)n(C)c1=O
- viability: 89.5% (inactive)

Structure (SMILES): COc1cc2c(C(=O)NCc3ccc4c(c3)OCO4)cn(CC(C)C)c(=O)c2cc1OC
- viability: 82.3% (inactive)

Structure (SMILES): CCOc1ccc(NS(=O)(=O)c2ccc(OCC(=O)NCCCOC)cc2)cc1
- viability: 94.4% (inactive)

Structure (SMILES): OC1(Cc2ccn[nH]2)CCCCC1
- viability: 93.6% (inactive)

Structure (SMILES): CCOC(=O)c1ccc2c(c1)NC(=O)C(N1CCN(c3ccc(OC)cc3)CC1)S2 (centres undefined)
- viability: 98% (inactive)

Structure (SMILES): O=C(Nc1cccnc1)c1ccc(Oc2ccccc2)cc1
- viability: 108% (inactive)

Structure (SMILES): Cn1c(=O)cc(SCC(=O)NCC2COc3ccccc3O2)c2ccccc21 (centres undefined)
- viability: 98.4% (inactive)

Structure (SMILES): CC1=C(C)CS(=O)N(S(=O)(=O)c2ccc(Cl)cc2)C1 (centres undefined)
- viability: 101% (inactive)

Structure (SMILES): O=C(/C=C/NNC(=O)c1ccccc1)c1ccccc1
- viability: 109% (inactive)

Structure (SMILES): CCOC(=O)N1CCN(C(=O)c2nn(-c3ccc(C)cc3)c(=O)c3c2c2ccccc2n3C)CC1
- viability: 89.2% (inactive)

Structure (SMILES): c1ccc2c(c1)oc1c(NCCCN3CCOCC3)ncnc12
- viability: 96.1% (inactive)

Structure (SMILES): CCOC(=O)CNC(=O)C(=O)c1c(O)[nH]c2ccccc12
- viability: 96.7% (inactive)

Structure (SMILES): O=C(CC1SCCNC1=O)Nc1cc(Cl)cc(Cl)c1 (centres undefined)
- viability: 96.6% (inactive)

Structure (SMILES): O=S1(=O)c2ccccc2N=NN1Cc1cc(Cl)cc(Cl)c1
- viability: 84.9% (inactive)

Structure (SMILES): Cc1nc2cc(N3CCCCC3)c(NC(=O)c3cccnc3)cc2c(=O)n1Cc1ccccc1
- viability: 89.3% (inactive)
